Among the data in ChEMBL document CHEMBL4732073, “1-BENZYLSPIRO[PIPERIDINE-4,1'-PYRIDO[3,4-b]indole] 'co-potentiators' for minimal function CFTR mutants” (Eur J Med Chem, 2021) are EC50 and Activity values, retold here.

Calls of active or inactive are those of the source. The calls are words filed in the database; no cut-off is given here.

Common to all, as to format: cell-based
Assay [1] addresses Cystic fibrosis transmembrane conductance regulator (Homo sapiens, UniProt P13569, N1303K). Put plainly: (§1) Potentiation of CFTR N1303K mutant (unknown origin) expressed in rat FRT cells assessed as increase in VX-770-stimulated chloride current in presence of forskolin by short circuit method. Put shortly:
(§2)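 FRT cells stably expressing the mutant CFTR, corrected with 3 μM VX-661 for 18–24 hours, then grown on permeable supports. Short-circuit current at 37 °C in HCO3-buffered solutions with a chloride gradient. Basolateral membrane permeabilized with 250 μg/ml amphotericin B. Additions: 20 μM forskolin, 5 μM VX-770, test compound at a range of concentrations, then 10 μM CFTRinh-172. Concentration dependence n=3, mean ± S.E.M.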

Assay [2] relates to Cystic fibrosis transmembrane conductance regulator (Homo sapiens), P13569 [N1303K]. Described as §1. In short, it runs like this: as §2
Sequence of Cystic fibrosis transmembrane conductance regulator (Homo sapiens), P13569 [N1303K] (P13569 whole entry N1303K): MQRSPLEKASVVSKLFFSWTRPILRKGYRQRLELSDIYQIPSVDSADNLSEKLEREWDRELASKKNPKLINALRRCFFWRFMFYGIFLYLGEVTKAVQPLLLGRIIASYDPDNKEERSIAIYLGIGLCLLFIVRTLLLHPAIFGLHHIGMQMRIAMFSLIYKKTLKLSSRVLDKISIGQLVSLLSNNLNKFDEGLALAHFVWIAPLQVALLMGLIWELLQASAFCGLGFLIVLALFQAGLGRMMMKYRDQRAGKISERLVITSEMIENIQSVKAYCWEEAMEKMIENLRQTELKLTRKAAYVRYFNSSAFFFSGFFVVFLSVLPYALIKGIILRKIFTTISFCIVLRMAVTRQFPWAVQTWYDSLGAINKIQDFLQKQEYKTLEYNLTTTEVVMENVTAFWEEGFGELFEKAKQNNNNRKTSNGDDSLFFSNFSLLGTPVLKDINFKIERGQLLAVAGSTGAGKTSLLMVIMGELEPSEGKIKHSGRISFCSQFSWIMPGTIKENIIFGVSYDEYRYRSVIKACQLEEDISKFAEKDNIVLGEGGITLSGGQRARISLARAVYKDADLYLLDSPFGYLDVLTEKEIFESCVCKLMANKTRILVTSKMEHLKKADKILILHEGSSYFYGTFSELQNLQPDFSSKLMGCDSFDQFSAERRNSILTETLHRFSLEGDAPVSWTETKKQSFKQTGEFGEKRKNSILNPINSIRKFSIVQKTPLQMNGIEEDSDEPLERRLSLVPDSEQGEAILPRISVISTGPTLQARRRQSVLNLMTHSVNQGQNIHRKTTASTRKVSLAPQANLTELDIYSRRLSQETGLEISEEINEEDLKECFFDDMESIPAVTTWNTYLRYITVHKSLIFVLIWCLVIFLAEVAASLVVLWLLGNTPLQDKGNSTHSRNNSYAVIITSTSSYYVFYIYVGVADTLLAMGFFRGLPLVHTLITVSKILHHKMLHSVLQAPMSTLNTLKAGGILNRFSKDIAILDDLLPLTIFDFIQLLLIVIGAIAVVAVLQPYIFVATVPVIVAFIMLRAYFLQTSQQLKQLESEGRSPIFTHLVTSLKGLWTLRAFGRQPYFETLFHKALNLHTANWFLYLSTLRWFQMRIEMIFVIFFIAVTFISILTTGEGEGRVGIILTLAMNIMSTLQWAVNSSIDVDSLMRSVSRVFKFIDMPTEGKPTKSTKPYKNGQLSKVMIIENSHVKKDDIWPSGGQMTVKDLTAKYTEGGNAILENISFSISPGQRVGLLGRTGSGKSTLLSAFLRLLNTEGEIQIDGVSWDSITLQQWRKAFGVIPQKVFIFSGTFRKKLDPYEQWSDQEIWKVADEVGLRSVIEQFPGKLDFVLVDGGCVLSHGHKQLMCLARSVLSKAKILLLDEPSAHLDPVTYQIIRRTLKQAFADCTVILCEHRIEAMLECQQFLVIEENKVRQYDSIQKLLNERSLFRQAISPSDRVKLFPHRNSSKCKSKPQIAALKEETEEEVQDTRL
In assay [3] the test system is Cystic fibrosis transmembrane conductance regulator (Homo sapiens), P13569 [R347P]. Put plainly: Potentiation of CFTR R347P mutant (unknown origin) expressed in rat FRT cells assessed as effect on VX-770-stimulated chloride current in presence of forskolin by short circuit method. In short, it runs like this: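 R347P-CFTR FRT cells, corrected with 3 μM VX-661 for 18–24 h. Short-circuit current at 37 °C in HCO3-buffered solutions with a chloride gradient. Basolateral membrane permeabilized with 250 μg/ml amphotericin B. Sequential additions: 20 μM forskolin, 5 μM VX-770, 20 μM test compound, then 10 μM CFTRinh-172.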
Sequence of Cystic fibrosis transmembrane conductance regulator (Homo sapiens), P13569 [R347P] (P13569 whole entry R347P): as the sequence (P13569 whole entry N1303K) above, with R347P, K1303N counted along it

The test system of assay [4] is Cystic fibrosis transmembrane conductance regulator (Homo sapiens), P13569 [N1303K]. Put plainly: Potentiation of CFTR N1303K mutant (unknown origin) expressed in human 16HBE14o- cells assessed as increase in VX-770-stimulated chloride current in presence of forskolin by short circuit method. The following applies: filed as activator. In short, it runs like this: (§3)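 Gene-edited 16HBE14o- cells grown on permeable supports; short-circuit current at 37 °C with a chloride gradient in Hepes-buffered solutions. Sequential additions: 20 μM forskolin, 5 μM VX-770, 10 μM test compound, then 10 μM CFTRinh-172. Change in current (ΔIsc) reported as mean ± S.E.M., n = 3.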

For a further assay, the system named is 16HBE14o-. Put plainly: Potentiation of CFTR I1234del mutant (unknown origin) expressed in human 16HBE14o- cells assessed as increase in VX-770-stimulated chloride current in presence of forskolin by short circuit method. The conditions noted are these: filed as activator. In short, it runs like this:
as §3

A short description of assay [5]: Potentiation of CFTR I1234del mutant (unknown origin) expressed in rat FRT cells assessed as increase in VX-770-stimulated chloride current in presence of forskolin by short circuit method. The following applies: Homo sapiens. In short, it runs like this: as §2

Sequence of Cystic fibrosis transmembrane conductance regulator (P13569 whole entry N1303K): as the sequence (P13569 whole entry N1303K) above

For `COc1ccc2[nH]c3c(c2c1)CCNC31CCN(Cc2ccccc2Cl)CC1`, the EC50 in assay [1] was determined as 2.2 µM.

As for `COc1ccc2[nH]c3c(c2c1)CCNC31CCN(Cc2ccc(C(C)(C)C)cc2)CC1`, the outcome in assay [2] was inactive. For the compound `COc1ccc2[nH]c3c(c2c1)CCNC31CCN(Cc2cc(F)cc(F)c2)CC1`, the EC50 in assay [1] amounted to 11.1 µM. As to `COc1ccc2[nH]cc(CCNC3CCN(Cc4ccccc4)CC3)c2c1`, the outcome in assay [2] was inactive. In the case of `COc1ccc2[nH]c3c(c2c1)CCNC31CCCN(Cc2ccc(F)cc2F)CC1` (configuration not stated), the EC50 in assay [1] worked out at 20 µM. On to `COc1ccc2[nH]c3c(c2c1)CCNC31CCN(Cc2ccc(Cl)cc2Cl)CC1`, for which the EC50 in assay [1] came out at 1.8 µM. On the same count and under the same terms, as for `COc1ccc2[nH]c3c(c2c1)CCNC31CCN(Cc2ccc([N+](=O)[O-])cc2F)CC1`, the figure is 5.9 µM. On the same count and under the same terms, as for `COc1ccc2[nH]c3c(c2c1)CCNC31CCN(Cc2cc(F)cc(Cl)c2)CC1`, the figure is 2.5 µM; as for `COc1ccc2[nH]c3c(c2c1)CCNC31CCN(Cc2cc(F)ccc2F)CC1`, 11.1 µM.

With `COc1ccc2[nH]c3c(c2c1)CCNC31CCN(Cc2ccc(F)cc2F)CC1`, the EC50 in assay [1] was determined as 2 µM. On to `COc1ccc2[nH]c3c(c2c1)CCNC31CCN(Cc2cc(F)c(F)cc2F)CC1`, for which the result in assay [3] was inactive. Moreover, the outcome (in assay [4]; in the assay on 16HBE14o-) was Active. In assay [5], the EC50 amounted to 0.7 µM.

Take `COc1ccc2[nH]c3c(c2c1)CCNC31CCN(Cc2ccco2)CC1`: the EC50 in assay [1] is 16.4 µM. Regarding `COc1ccc2[nH]c3c(c2c1)CCNC31CCN(Cc2ccccn2)CC1`, the EC50 in assay [1] stood at 11.5 µM.

Take `Fc1ccc(CN2CCC3(CC2)NCCc2c3[nH]c3ccccc23)c(F)c1`: the EC50 in assay [1] is 8.2 µM. For the compound `COc1ccc2[nH]c3c(c2c1)CCN[C@@]31CCN2Cc3ccccc3C[C@H]2C1` (racemic), the result in assay [2] was inactive.

For the compound `COc1ccc2[nH]c3c(c2c1)CCNC31CCN(Cc2cc(Cl)ccc2[N+](=O)[O-])CC1`, the EC50 in assay [1] amounted to 7.1 µM. Same read-out and setting: the same measure for `Fc1ccc(CN2CCC3(CC2)NCCc2c3[nH]c3ccc(Br)cc23)c(F)c1`: 21 µM; for `COc1ccc2[nH]c3c(c2c1)CCNC31CCN(C(C)c2ccccc2)CC1` (configuration not stated): 20 µM. Turning to `COc1ccc2[nH]c3c(c2c1)CCNC31CCN(Cc2cccnc2)CC1`, the EC50 in assay [1] was found to be 17 µM. On the same count and under the same terms, the same measure for `COc1ccc2[nH]c3c(c2c1)CCNC31CCN(Cc2cccc(F)c2F)CC1`: 13.6 µM; for `COc1ccc2[nH]c3c(c2c1)CCNC31CCN(Cc2ccccc2)CC1`: 12.6 µM. `COc1ccc2c(c1)c1c(n2C)C2(CCN(Cc3ccc(F)cc3F)CC2)NCC1`: the result in assay [2] was inactive. Take `COc1ccc2[nH]c3c(c2c1)CCNC31CCN(Cc2ccc(Br)c(F)c2)CC1`: the EC50 in assay [1] was 1.8 µM.

For `COc1ccc2[nH]c3c(c2c1)CCNC31CCN(Cc2ccc(Br)cc2F)CC1`, the EC50 in assay [1] came to 1.6 µM.

Regarding `COc1ccc2[nH]c3c(c2c1)CCNC31CCN(Cc2ccc(F)c(F)c2)CC1`, the EC50 in assay [1] was found to be 11 µM. With `COc1ccc2[nH]c3c(c2c1)CCNC31CCCN(Cc2ccc(F)cc2F)C1` (configuration not stated), the result in assay [2] was inactive.

For `COc1ccc2[nH]c3c(c2c1)CCNC31CCN(Cc2c(F)ccc(Cl)c2F)CC1`, the EC50 in assay [1] is 4.5 µM. Regarding `COc1ccc2[nH]c3c(c2c1)CCNC31CCNCC1`, the outcome in assay [2] was inactive. Same read-out and setting: as for `COc1ccc2[nH]c3c(c2c1)CCNC31CCN(Cc2ccc(F)cc2F)C1` (configuration not stated), the entry is “inactive”.

What is called EC50 is the concentration needed to bring the measured effect to its halfway point.
